Assay [1] deals with T1, Protein mono-ADP-ribosyltransferase PARP15 (Homo sapiens, UniProt Q460N3).
T1 sequence (Q460N3 whole entry): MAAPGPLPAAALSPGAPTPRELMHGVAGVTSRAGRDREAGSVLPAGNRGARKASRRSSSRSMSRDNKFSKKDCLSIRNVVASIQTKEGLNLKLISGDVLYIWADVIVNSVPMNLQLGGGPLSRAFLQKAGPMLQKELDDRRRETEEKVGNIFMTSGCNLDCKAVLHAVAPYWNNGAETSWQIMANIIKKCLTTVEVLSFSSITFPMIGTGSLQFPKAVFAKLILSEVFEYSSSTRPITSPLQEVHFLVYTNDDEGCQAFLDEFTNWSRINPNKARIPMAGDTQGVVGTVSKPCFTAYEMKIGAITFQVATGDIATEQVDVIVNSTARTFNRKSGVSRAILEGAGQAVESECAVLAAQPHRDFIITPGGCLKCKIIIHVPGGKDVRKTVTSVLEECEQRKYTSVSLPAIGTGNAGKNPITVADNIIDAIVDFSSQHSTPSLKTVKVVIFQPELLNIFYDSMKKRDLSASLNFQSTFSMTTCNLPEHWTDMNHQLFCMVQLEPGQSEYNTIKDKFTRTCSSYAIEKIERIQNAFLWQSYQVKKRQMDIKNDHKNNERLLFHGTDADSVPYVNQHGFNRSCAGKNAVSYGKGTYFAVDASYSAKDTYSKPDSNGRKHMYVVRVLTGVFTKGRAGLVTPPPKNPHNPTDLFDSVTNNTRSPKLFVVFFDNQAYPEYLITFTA
Briefly: Inhibition of N-terminal His-tagged human PARP15 catalytic domain expressed in Escherichia coli BL21 (DE3) preincubated with 6-a-NAD+ for 5 to 10 mins followed by enzyme addition and measured after 60 mins using NAD+ as substrate byHRP based chemiluminescence assay. The method, boiled down:
(§1)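 Plate-based PASTA assay. His6-SRPK2 is captured on nickel-coated wells as the ADP-ribosylation substrate in HEPES pH 7.5 buffer with NaCl, MgCl2 and TCEP. Recombinant PARP is added at 4–400 nM (2×). Inhibitor (0–200 μM) is premixed with 200 μM 6-a-NAD+ (2×) and reacted 60 min at 30 °C. Incorporated label is click-conjugated to biotin-azide and detected with streptavidin-HRP by chemifluorescence (ex 570/em 600). IC50 is the mean of ≥3 independent assays.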

Assay [2] deals with Protein mono-ADP-ribosyltransferase PARP4 (Homo sapiens, UniProt Q9UKK3). Briefly: Inhibition of N-terminal His-tagged recombinant human PARP4 brct-catalytic domain (369 to 573 residues) expressed in Escherichia coli BL21 (DE3) preincubated with 6-a-NAD+ for 5 to 10 mins followed by enzyme addition and measured after 60 mins using NAD+ as substrate byHRP based chemiluminescence assay. A digest of the protocol:
as §1

The target in assay [3] is Poly [ADP-ribose] polymerase 2 (Homo sapiens, UniProt Q9UGN5). Briefly: Inhibition of N-terminal His-tagged full length human PARP2 expressed in Escherichia coli BL21 (DE3) preincubated with 6-a-NAD+ for 5 to 10 mins followed by enzyme addition and measured after 60 mins using NAD+ as substrate byHRP based chemiluminescence assay. A digest of the protocol:
as §1

Assay [4] deals with Poly [ADP-ribose] polymerase 1 (Homo sapiens, UniProt P09874). Briefly: Inhibition of N-terminal His-tagged full length human PARP1 expressed in Escherichia coli BL21 (DE3) preincubated with 6-a-NAD+ for 5 to 10 mins followed by enzyme addition and measured after 60 mins using NAD+ as substrate byHRP based chemiluminescence assay. A digest of the protocol:
as §1

The target in assay [5] is T2, Protein mono-ADP-ribosyltransferase PARP11 (Homo sapiens, UniProt Q9NR21).
T2 sequence (Q9NR21 whole entry): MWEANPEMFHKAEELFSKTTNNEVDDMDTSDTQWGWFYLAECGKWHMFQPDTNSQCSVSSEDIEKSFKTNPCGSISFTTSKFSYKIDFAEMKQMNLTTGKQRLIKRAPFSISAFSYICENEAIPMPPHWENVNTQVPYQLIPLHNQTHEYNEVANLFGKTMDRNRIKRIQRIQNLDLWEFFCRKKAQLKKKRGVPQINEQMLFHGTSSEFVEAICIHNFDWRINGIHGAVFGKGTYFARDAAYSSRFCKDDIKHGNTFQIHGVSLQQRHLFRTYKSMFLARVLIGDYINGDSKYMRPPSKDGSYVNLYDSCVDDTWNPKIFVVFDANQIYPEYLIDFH
The assay is described as follows: Inhibition of N-terminal His-tagged full length human PARP11 expressed in Escherichia coli BL21 (DE3) preincubated with 6-a-NAD+ for 5 to 10 mins followed by enzyme addition and measured after 60 mins using NAD+ as substrate byHRP based chemiluminescence assay. A digest of the protocol:
as §1

We go through seven compounds from ChEMBL document CHEMBL5107944, “Rational design of selective inhibitors of PARP4” (RSC Med Chem, 2021).

Sequence of Protein mono-ADP-ribosyltransferase PARP4 (Q9UKK3 whole entry, the tested form may be a part): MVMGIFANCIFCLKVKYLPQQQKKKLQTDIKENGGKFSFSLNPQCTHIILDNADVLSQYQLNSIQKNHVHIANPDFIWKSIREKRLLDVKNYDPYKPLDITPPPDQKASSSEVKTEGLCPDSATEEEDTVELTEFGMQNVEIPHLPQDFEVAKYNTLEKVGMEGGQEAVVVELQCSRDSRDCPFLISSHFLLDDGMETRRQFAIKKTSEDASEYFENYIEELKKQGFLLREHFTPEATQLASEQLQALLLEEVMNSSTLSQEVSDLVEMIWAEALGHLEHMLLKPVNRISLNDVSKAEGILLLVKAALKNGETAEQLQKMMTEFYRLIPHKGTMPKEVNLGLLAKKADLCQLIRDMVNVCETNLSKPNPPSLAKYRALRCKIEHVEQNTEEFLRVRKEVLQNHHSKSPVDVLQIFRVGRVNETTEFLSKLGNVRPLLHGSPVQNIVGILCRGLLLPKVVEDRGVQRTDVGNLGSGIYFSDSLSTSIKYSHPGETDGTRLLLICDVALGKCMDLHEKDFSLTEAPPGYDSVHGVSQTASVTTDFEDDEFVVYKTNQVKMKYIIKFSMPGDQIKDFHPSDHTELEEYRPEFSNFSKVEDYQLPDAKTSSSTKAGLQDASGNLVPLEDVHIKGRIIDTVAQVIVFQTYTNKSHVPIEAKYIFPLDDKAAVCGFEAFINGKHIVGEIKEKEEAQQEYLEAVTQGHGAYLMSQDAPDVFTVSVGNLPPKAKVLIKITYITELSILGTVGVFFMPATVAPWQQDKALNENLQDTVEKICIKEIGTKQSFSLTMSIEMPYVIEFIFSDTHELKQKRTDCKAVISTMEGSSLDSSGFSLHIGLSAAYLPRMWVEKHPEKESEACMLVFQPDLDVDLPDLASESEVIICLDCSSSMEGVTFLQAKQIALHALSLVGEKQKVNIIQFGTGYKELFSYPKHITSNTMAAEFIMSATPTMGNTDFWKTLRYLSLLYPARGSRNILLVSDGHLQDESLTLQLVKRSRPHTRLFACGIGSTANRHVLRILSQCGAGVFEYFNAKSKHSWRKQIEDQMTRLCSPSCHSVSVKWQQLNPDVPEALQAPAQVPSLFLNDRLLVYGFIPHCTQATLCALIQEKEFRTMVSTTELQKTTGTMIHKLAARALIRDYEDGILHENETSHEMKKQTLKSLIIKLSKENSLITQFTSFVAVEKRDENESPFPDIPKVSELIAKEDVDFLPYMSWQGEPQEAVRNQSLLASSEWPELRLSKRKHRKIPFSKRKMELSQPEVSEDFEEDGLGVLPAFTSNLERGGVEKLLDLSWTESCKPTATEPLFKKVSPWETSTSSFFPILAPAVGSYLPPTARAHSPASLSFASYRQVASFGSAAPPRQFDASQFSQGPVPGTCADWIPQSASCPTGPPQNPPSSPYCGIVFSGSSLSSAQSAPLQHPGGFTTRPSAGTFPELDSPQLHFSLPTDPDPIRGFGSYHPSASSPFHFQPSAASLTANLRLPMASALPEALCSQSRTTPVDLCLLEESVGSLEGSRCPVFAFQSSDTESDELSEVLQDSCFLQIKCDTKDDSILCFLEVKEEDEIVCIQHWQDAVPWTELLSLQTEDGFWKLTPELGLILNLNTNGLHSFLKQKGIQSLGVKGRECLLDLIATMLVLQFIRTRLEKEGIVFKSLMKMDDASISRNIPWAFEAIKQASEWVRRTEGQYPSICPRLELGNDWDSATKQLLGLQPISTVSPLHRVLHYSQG
Sequence of Poly [ADP-ribose] polymerase 2 (Q9UGN5 whole entry): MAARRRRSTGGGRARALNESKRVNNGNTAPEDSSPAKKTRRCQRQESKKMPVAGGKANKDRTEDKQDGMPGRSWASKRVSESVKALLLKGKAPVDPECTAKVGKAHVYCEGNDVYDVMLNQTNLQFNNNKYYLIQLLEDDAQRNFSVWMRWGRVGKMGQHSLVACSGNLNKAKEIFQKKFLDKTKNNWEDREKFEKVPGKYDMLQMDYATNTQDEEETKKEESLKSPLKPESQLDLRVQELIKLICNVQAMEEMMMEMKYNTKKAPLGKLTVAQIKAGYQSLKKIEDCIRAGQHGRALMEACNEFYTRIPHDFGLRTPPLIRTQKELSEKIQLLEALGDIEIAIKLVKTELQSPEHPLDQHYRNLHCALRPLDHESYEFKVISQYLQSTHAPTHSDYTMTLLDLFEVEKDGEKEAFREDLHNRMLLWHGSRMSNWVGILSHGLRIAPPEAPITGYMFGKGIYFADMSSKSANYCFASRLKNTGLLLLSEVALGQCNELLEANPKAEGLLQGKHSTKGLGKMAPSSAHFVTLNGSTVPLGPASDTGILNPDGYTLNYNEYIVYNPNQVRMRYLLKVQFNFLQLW
Sequence of Poly [ADP-ribose] polymerase 1 (P09874 whole entry): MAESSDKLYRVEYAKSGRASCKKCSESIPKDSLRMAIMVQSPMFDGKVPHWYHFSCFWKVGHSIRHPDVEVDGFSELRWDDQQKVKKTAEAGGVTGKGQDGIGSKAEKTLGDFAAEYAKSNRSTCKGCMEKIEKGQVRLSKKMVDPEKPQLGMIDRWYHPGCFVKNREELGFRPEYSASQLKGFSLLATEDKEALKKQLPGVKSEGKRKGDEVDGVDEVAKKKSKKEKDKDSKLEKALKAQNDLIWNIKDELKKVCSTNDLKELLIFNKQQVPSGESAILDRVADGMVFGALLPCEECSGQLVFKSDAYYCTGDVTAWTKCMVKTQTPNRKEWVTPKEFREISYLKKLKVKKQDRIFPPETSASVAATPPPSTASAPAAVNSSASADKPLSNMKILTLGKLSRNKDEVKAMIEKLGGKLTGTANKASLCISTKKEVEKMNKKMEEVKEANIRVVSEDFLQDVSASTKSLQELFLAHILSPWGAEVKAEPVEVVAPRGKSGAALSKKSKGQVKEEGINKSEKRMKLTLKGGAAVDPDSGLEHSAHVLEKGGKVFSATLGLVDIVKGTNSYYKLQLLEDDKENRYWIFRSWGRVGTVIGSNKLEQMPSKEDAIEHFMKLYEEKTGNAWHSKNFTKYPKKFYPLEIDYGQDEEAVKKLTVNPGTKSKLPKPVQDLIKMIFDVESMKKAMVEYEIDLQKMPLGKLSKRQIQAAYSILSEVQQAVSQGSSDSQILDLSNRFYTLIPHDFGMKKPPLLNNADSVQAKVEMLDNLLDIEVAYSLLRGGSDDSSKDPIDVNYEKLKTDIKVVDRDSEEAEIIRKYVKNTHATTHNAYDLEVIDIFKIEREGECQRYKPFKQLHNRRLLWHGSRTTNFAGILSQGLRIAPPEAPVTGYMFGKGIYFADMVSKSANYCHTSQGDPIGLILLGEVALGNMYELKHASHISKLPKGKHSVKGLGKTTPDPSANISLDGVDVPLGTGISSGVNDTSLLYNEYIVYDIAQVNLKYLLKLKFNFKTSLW

Take `CC#Cc1cc(C)c2nc(CSc3ncccn3)[nH]c(=O)c2c1`: it took 3300 nM to reach half-maximal inhibition in assay [1] (IC50).

For `Cc1cc(Br)cc2c(=O)[nH]c(CSc3ccc(C(=O)O)cc3)nc12`, the IC50 (commonly the point on the concentration scale where inhibition reaches its midpoint) in assay [2] stood at 1900 nM.

On to `Cc1cc(Br)cc2c(=O)[nH]c(CSc3ncccn3)nc12`, for which the IC50 was 2000 nM in assay [3], 800 nM in assay [2] and 2500 nM in assay [4].

`Cc1cc(I)cc2c(=O)[nH]c(CSc3ncccn3)nc12`: the IC50 in assay [2] came out at 2700 nM.

`Cc1cccc2c(=O)[nH]c(CSc3ncccn3)nc12`: the concentration for half-maximal inhibition (IC50) in assay [3] came out at 800 nM; in assay [5], 200 nM.

Consider `Cc1cc(C)c2nc(CSc3ncccn3)[nH]c(=O)c2c1`, for which the IC50 in assay [2] came to 500 nM; in assay [4], 100 nM.

In the case of `Cc1cc(I)cc2c(=O)[nH]c(CSc3ccc(C(=O)O)cc3)nc12`, the IC50 in assay [2] is 800 nM.
